# Experiments:
# [1] = tested on: Citrobacter freundii; test: The compound was tested in vitro for minimum inhibitory concentration against Citrobacter Freundii BS-16; assay type: functional
# In short: (§1)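 Agar dilution on Mueller-Hinton agar using 2-fold serial dilutions, giving final 128 to 0.0156 μg/mL (extended to 0.000977 μg/mL where needed). Inoculum was overnight broth culture diluted 100-fold, about 3×10^4 CFU/spot, applied by replicator. MIC read after overnight incubation at 36 °C.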
# [2] = tested on: Escherichia coli; test: The compound was tested in vitro for minimum inhibitory concentration against Escherichia coli ATCC 25922; assay type: functional; in short: as §1
# [3] = tested on: Escherichia coli; test: Minimum inhibitory concentration required to inhibit the activity of Escherichia coli ATCC 25922; assay type: functional; in short: as §1
# [4] = tested on: Escherichia coli; test: Minimum inhibitory concentration required to inhibit the activity of Escherichia coli UB1005; assay type: functional; in short: as §1
# [5] = tested on: Escherichia coli; test: Minimum inhibitory concentration for inhibition of [14C]- Pen G binding to Escherichia coli UB1005; assay type: functional
# In short: (§2)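 Membranes from sonicated E. coli UB1005 were solubilized. Binding to penicillin-binding proteins was measured as inhibition of [14C]penicillin G binding.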
# [6] = tested on: Escherichia coli; test: The compound was tested in vitro for minimum inhibitory concentration against Escherichia coli 257; assay type: functional; in short: as §1
# [7] = tested on: Enterococcus faecalis; test: The compound was tested in vitro for minimum inhibitory concentration against Enterococcus faecalis ATCC 29212; assay type: functional; in short: as §1
# [8] = tested on: Escherichia coli; test: The compound was tested in vitro for minimum inhibitory concentration against Escherichia coli TEM-1; assay type: functional; in short: as §1
# [9] = tested on: Enterobacter cloacae; test: The compound was tested in vitro for minimum inhibitory concentration against Enterobacter cloacae P99; assay type: functional
# [10] = tested on: Escherichia coli; test: Inhibitory activity on replicative DNA biosynthesis in Escherichia coli H560 (permeabilised cells); assay type: functional, organism-based
# In short: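 E. coli H560 cells permeabilized with toluene. ATP-dependent incorporation of [3H]thymidine into trichloroacetic acid-insoluble material was measured. IC50 taken as the concentration giving 50% inhibition.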
# [11] = tested on: Micrococcus luteus; test: The compound was tested in vitro for minimum inhibitory concentration against Micrococcus luteus ATCC 9341; assay type: functional; in short: as §1
# [12] = tested on: Proteus mirabilis; test: The compound was tested in vitro for minimum inhibitory concentration against Proteus mirabilis 90; assay type: functional
# In short: (§3)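 Proteus MICs by agar dilution on Mueller-Hinton medium containing 3% agar. Serial 2-fold dilutions gave final 128 to 0.0156 μg/mL (further to 0.000977 μg/mL). Inoculum was overnight broth diluted 100-fold, about 3×10^4 CFU/spot. Plates read after overnight incubation at 36 °C.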
# [13] = tested on: Pseudomonas aeruginosa; test: The compound was tested in vitro for minimum inhibitory concentration against Pseudomonas aeruginosa 18S/H; assay type: functional; in short: as §1
# [14] = tested on: Escherichia coli; test: The compound was evaluated for the inhibition of [14C]- Pen G binding to Escherichia coli UB1005 penicillin-binding protein 1a 90 kDa.; in short: as §2
# [15] = tested on: Escherichia coli; test: The compound was evaluated for the inhibition of [14C]- Pen G binding to Escherichia coli UB1005 penicillin-binding protein 1b 90 kDa.; in short: as §2
# [16] = tested on: Escherichia coli; test: The compound was evaluated for the inhibition of [14C]- Pen G binding to Escherichia coli UB1005 penicillin-binding protein 2 66 kDa.; in short: as §2
# [17] = tested on: Escherichia coli; test: The compound was evaluated for the inhibition of [14C]- Pen G binding to Escherichia coli UB1005 penicillin-binding protein 3 60 kDa.; in short: as §2
# [18] = tested on: Pseudomonas aeruginosa; test: The compound was tested in vitro for minimum inhibitory concentration against Pseudomonas aeruginosa 8780; assay type: functional; in short: as §1
# [19] = tested on: Proteus vulgaris; test: The compound was tested in vitro for minimum inhibitory concentration against Proteus vulgaris 1028 BC; assay type: functional; in short: as §3
# [20] = tested on: Staphylococcus aureus; test: The compound was tested in vitro for minimum inhibitory concentration against Staphylococcus aureus 67-0; assay type: functional; in short: as §1
# [21] = tested on: Staphylococcus aureus; test: The compound was tested in vitro for minimum inhibitory concentration against Staphylococcus aureus 753; assay type: functional; in short: as §1
# [22] = tested on: Streptococcus pyogenes; test: The compound was tested in vitro for minimum inhibitory concentration against Streptococcus pyogenes; assay type: functional
# In short: (§4)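 Streptococci tested by agar dilution on brain heart infusion agar with 20 units/mL bovine liver catalase. Final drug range 128 to 0.0156 μg/mL by 2-fold steps, extended to 0.000977 μg/mL when required. Inoculum about 3×10^4 CFU/spot from overnight broth diluted 100-fold. MIC after overnight incubation at 36 °C.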
# [23] = tested on: Serratia marcescens; test: The compound was tested in vitro for minimum inhibitory concentration against Serratia marcescens 1071; assay type: functional; in short: as §1
# [24] = tested on: Streptococcus pneumoniae; test: The compound was tested in vitro for minimum inhibitory concentration against Streptococcus pneumoniae 6301; assay type: functional; in short: as §4
# [25] = tested on: Staphylococcus aureus; test: The compound was tested in vitro for minimum inhibitory concentration against Staphylococcus aureus smith; assay type: functional; in short: as §1
# [26] = tested on: Klebsiella pneumoniae; test: The compound was tested in vitro for minimum inhibitory concentration against Klebsiella pneumoniae A; assay type: functional; in short: as §1
Structure (SMILES),MIC [2],MIC [3],MIC [4],MIC [6],MIC [7],MIC [8],MIC [9],IC50 [10],MIC [11],MIC [12],MIC [13],MIC [18],MIC [19],MIC [20],MIC [21],MIC [22],MIC [23],MIC [24],MIC [25],MIC [26],also measured
Nc1nc(/C(=N/OCC(=O)O)C(=O)N[C@@H]2C(=O)N3C(C(=O)O)=C(COC(=O)N4CCN(c5cc6c(cc5F)c(=O)c(C(=O)O)cn6C5CC5)CC4)CS[C@H]23)cs1,0.031 µg/mL,0.03 µg/mL,1 µg/mL,0.031 µg/mL,1 µg/mL,0.063 µg/mL,0.063 µg/mL,1.7 µg/mL,0.5 µg/mL,0.125 µg/mL,1 µg/mL,1 µg/mL,0.125 µg/mL,4 µg/mL,4 µg/mL,0.063 µg/mL,0.25 µg/mL,0.125 µg/mL,0.5 µg/mL,0.125 µg/mL,MIC [1]: 0.125 µg/mL; MIC [5]: 1 µg/mL; Inhibitory concentration [14]: 100 µg/mL; Inhibitory concentration [15]: 10 µg/mL; Inhibitory concentration [16]: > 100 µg/mL; Inhibitory concentration [17]: < 0.1 µg/mL
NC(=O)CO/N=C(\C(=O)N[C@@H]1C(=O)N2C(C(=O)O)=C(COC(=O)N3CCN(c4cc5c(cc4F)c(=O)c(C(=O)O)cn5C4CC4)CC3)CS[C@H]12)c1csc(N)n1,0.063 µg/mL,0.06 µg/mL,1 µg/mL,0.063 µg/mL,0.5 µg/mL,0.063 µg/mL,0.063 µg/mL,1.2 µg/mL,0.063 µg/mL,0.5 µg/mL,1 µg/mL,2 µg/mL,0.063 µg/mL,4 µg/mL,2 µg/mL,0.031 µg/mL,0.125 µg/mL,0.031 µg/mL,1 µg/mL,0.125 µg/mL,MIC [5]: 1 µg/mL; Inhibitory concentration [14]: 2 µg/mL; Inhibitory concentration [15]: 10 µg/mL; Inhibitory concentration [16]: 100 µg/mL; Inhibitory concentration [17]: < 0.1 µg/mL
O=C(COc1ccccc1)N[C@@H]1C(=O)N2C(C(=O)O)=C(COC(=O)N3CCN(c4cc5c(cc4F)c(=O)c(C(=O)O)cn5C4CC4)CC3)CS[C@H]12,0.063 µg/mL,0.06 µg/mL,2 µg/mL,0.063 µg/mL,4 µg/mL,0.063 µg/mL,0.031 µg/mL,4.2 µg/mL,0.031 µg/mL,0.125 µg/mL,0.5 µg/mL,1 µg/mL,0.125 µg/mL,4 µg/mL,4 µg/mL,0.031 µg/mL,0.25 µg/mL,0.031 µg/mL,0.25 µg/mL,0.25 µg/mL,MIC [1]: 0.063 µg/mL; MIC [5]: 2 µg/mL; Inhibitory concentration [14]: > 100 µg/mL; Inhibitory concentration [15]: > 100 µg/mL; Inhibitory concentration [16]: > 100 µg/mL; Inhibitory concentration [17]: > 100 µg/mL
O=C(O)C1=C(COC(=O)N2CCN(c3cc4c(cc3F)c(=O)c(C(=O)O)cn4C3CC3)CC2)CS[C@@H]2[C@H](NC(=O)C(O)c3ccccc3)C(=O)N12 (stereo partly drawn),0.031 µg/mL,0.03 µg/mL,1 µg/mL,0.031 µg/mL,4 µg/mL,0.031 µg/mL,< 0.016 µg/mL,4 µg/mL,0.031 µg/mL,0.25 µg/mL,0.5 µg/mL,1 µg/mL,0.063 µg/mL,2 µg/mL,0.5 µg/mL,< 0.016 µg/mL,0.125 µg/mL,0.031 µg/mL,0.25 µg/mL,0.063 µg/mL,MIC [1]: 0.031 µg/mL

# — ChEMBL document CHEMBL1125212, “Dual-action cephalosporins: cephalosporin 3'-quinolone carbamates” (J Med Chem, 1991)
